Compound activity: PubChem BioAssay, several laboratories
ROMK primary – modulates human ROMK potassium channel activity. P48048. Tet-inducible ROMK, thallium flux fluorescence; actives lie on both sides. B-score at 10 µM. 130,000 compounds, 2% hits. AID 1918;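 active means signal ratio slope over the read window, or its plate-corrected B-score, at least 3 SD from the plate mean, either direction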;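 further: B-score of the F/F0 ratio slope over 7 to 12 s after thallium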
p97 inhibitor – human p97 ATPase inhibition; 220,000 compounds, 0.42% hits; inhibition, % at 8 µM; P55072; recombinant p97 ATPase, Kinase-Glo ATP luminescence, 3 h; in the data active means inhibition above about 15%;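 further: 0% = DMSO vehicle and 100% = wells lacking enzyme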
Target sequence (P55072 whole entry, looked up): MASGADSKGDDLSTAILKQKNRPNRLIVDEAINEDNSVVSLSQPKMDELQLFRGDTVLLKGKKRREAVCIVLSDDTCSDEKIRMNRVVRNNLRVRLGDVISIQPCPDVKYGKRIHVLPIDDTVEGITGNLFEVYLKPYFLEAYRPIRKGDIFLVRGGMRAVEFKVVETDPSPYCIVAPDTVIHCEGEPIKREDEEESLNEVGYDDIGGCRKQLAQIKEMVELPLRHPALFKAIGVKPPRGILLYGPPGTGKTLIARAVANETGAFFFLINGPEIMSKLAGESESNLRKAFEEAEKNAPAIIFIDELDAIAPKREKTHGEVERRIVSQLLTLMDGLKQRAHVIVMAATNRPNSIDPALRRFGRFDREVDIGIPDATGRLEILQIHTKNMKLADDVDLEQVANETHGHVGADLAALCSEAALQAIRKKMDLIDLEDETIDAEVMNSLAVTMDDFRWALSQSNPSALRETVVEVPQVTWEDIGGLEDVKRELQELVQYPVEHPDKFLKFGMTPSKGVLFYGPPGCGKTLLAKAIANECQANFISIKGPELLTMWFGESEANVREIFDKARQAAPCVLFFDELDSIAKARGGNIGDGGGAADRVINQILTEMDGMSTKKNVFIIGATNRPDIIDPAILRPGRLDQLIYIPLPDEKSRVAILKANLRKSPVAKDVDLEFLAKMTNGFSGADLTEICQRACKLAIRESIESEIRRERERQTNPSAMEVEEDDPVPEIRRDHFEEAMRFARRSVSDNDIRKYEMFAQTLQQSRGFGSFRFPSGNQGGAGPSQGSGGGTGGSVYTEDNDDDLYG
DTT redox prof – compounds producing H2O2 with reducing agent – biochemical, NIH compound library profiling, artefact control for MLSCN library redox annotation, primary screen. DTT-dependent redox cycling H2O2, phenol red/HRP absorbance; 100% = 100 µM peroxide control, 0% = buffer. activation, % at 10 µM. 200,000 compounds, 0.03% hits. AID 878;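 active means activation of at least 50% relative to the plate's high and low controls in the primary single-dose screen; inactive means activation below 50%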;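 further: compound incubated with DTT at 0.8 mM final as the reducing agent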
MDM2 E3 inh – inhibitors of human Mdm2 E3 ubiquitin ligase; Q00987; 210,000 compounds, 0.11% hits; cell-based MDM2 ubiquitination luciferase reporter, 2 h; 0 = plate control, 100 = twice control, blank-subtracted; signal enhancement, % at 5 µM;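 active means signal enhancement of 30% or more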;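 further: luminescence tracks abundance of the self-degrading MDM2-luciferase fusion protein; higher signal means inhibition of MDM2 E3 ligase activity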
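system = mammalian cells stably expressing self-ubiquitinating, self-degrading MDM2 E3–luciferase fusion | quantity = 2000 cells per well seeded | incubation = 4 h cell settling then 2 h compound exposure, 37 °C | signal = SteadyLite luminescence, 15 min reagent step | benchmarks = plate control and blank wells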
PKD1 kinase inh – blocks activity of human protein kinase D1; PKD1 kinase fluorescence polarization assay; Q15139; inhibition, % (concentration not given with the values); 200,000 compounds, 0.056% hits; in the data active means inhibition above about 50%
KCC2 mod – KCC2 (human) Cl- transport modulation; Q9H2X9; KCC2 cells, thallium flux FluoZin-2 fluorescence; AID 1456; 190,000 compounds, 2.2% hits; B-score of Tl+ flux slope (higher = more flux/activation; lower = inhibition) at 10 µM;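 active means thallium flux slope and its plate-corrected score both differing from the plate sample mean at a set confidence after two filtering rounds, in either direction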;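 further: slope of fluorescence scaled to starting intensity during 10 to 20 s after thallium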
KCC2 secondary – confirmation of human KCC2 transport modulators. 3,700 compounds, 15% hits. HEK293-KCC2, thallium flux, FluoZin2 fluorescence; hits give high values. normalised thallium flux (F/F0 slope) at 10 µM. shares compounds with KCC2 mod;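 active means thallium flux slope above the same plate's solvent-only control mean plus 3 SD; inconclusive means the two replicate wells disagree; inactive means no significant difference from solvent-only control wells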
KCC2 bumet counter – thallium flux despite bumetanide block in KCC2 cells, secondary assay 3; shares compounds with KCC2 mod; HEK293-KCC2 + bumetanide/ouabain, thallium flux FluoZin2; hits give high values; normalized thallium flux at 10 µM; 3,700 compounds, 49% hits;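 active means thallium entry rate above the same plate's blocked-transporter control wells by more than 3 SD; inconclusive means the two repeat wells disagree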;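 further: raw slope of fluorescence over initial fluorescence between 10 and 20 s after thallium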
KCC2 sec2 – confirmation of human KCC2 transport modulators. shares compounds with KCC2 mod. HEK293-KCC2, thallium flux FluoZin2 fluorescence; actives lie on both sides; F/F0 rise rate, 10–20 s post-thallium. normalized thallium flux at 10 µM. 3,700 compounds, 23% hits. AID 1715;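 active means thallium flux slope more than 3 SD above or below the plate's solvent-only control mean, mostly below; inconclusive means the two repeat wells disagreed; inactive means no significant shift from solvent-only controls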;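 further: raw slope with 0.1% DMSO as baseline and bumetanide as block control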
HEK293 Tl flux – acts in parental HEK cells, KCC2 counter-screen | shares compounds with KCC2 mod | HEK293 parental cells, thallium flux FluoZin2, ouabain; baseline-ratio fluorescence slope, 10–20 s after thallium | thallium flux rate (normalised fluorescence) at 10 µM | 3,700 compounds, 46% hits;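 active means thallium flux rate significantly above the same plate's solvent-only control wells, beyond their mean plus 3 SD; inconclusive means the two replicate wells gave conflicting results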
KCC2 ouabain – modulates human KCC2 on retest with ouabain; shares compounds with KCC2 mod; HEK293-KCC2, thallium flux FluoZin2 fluorescence; bidirectional: low = inhibitor, high = activator; raw Tl+ flux slope (below DMSO = inhibition, above = activation) at 10 µM; 3,700 compounds, 48% hits; AID 1717;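 active means thallium flux slope beyond 3 SD from same-plate DMSO control mean in most replicates, usually higher, sometimes lower; inconclusive means repeat tests gave conflicting results; inactive means no significant difference from controls in most replicates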;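 further: slope of initial-normalized fluorescence between seconds 10 and 20 after thallium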
HEK counter2 – counter-screen for KCC2 modulators: effect in parental HEK293 cells; shares compounds with KCC2 mod; thallium flux FluoZin-2 fluorescence slope; thallium flux slope at 10 µM; 3,700 compounds, 33% hits; AID 1718;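 active means thallium flux slope above the same plate's solvent-control mean plus 3 SD in both duplicate wells; inconclusive means duplicate wells that disagreed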;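 further: run without ouabain in cells lacking the KCC2 cotransporter; slope of fluorescence scaled to its starting value between 10 and 20 s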
* = called active by the depositor; ? = inconclusive; . = no result given. Most compounds without a hit are left out; they make up all but 3.4% or so of the library.

SMILES	ROMK primary	p97 inhibitor	DTT redox prof	MDM2 E3 inh	PKD1 kinase inh	KCC2 mod	KCC2 secondary	KCC2 bumet counter	KCC2 sec2	HEK293 Tl flux	KCC2 ouabain	HEK counter2
COc1ccc(F)c(CN2CCC(CO)(Cc3cccc(C(F)(F)F)c3)CC2)c1	0.2	-3	-2	-11	10	.	.	.	.	.	.	.
CCCCSc1nnc(-c2ccc(OC)cc2)n1C	-0.083	-1	-1	1	-7	-5*	0.0058	0.004	0.028	0.0069	0.017	0.0098
COc1ccc(CCNC(=S)NC(=O)c2cccc(Cl)c2)cc1OC	.	-7	.	-8	.	4.5*	0.01	0.032*	0.032	0.012*	0.026	?
CCC1CCc2[nH]nc(C(=O)O)c2C1 (centres undefined)	-0.8	1	0	-15	-11	4.3*	0.0098	0.007	0.029	0.0066	0.021	0.0098
Cc1ccc(NC(=S)NNC(=O)c2ccccc2OC(F)F)cc1	.	6	-4	-41	-10	8.4*	0.011	0.022*	0.033	0.018*	0.028*	0.013*
CN(Cc1ccccc1)c1nc2nonc2nc1N1CCCC(CN2CCCC2=O)C1 (centres undefined)	.	3	.	-2	.	-5.4*	0.016	0.0045	0.019*	0.0071	0.013	0.0096
Cn1c(CSc2nc3ccccc3s2)n[nH]c1=S	.	1	0	-19	11	.	?	0.0059	?	0.0071	0.011*	?
C/C(=N\O)c1ccc(Cl)c(Cl)c1	-0.12	0	.	-9	.	-0.032	.	.	.	.	.	.
COc1cc(-c2c(C#N)c(=O)[nH]c3c2c(C)nn3-c2ccccc2)ccc1O	0.49	9	3	-10	-8	-5*	0.0078	0.0041	0.03	0.0067	?	0.0093
COc1ccccc1NC(=O)N1CCN(c2ccccc2F)CC1	-0.28	-4	0	-10	-8	0.034	.	.	.	.	.	.
Oc1ccccc1/C=N/NC(=S)NC1CC2CCC1C2 (centres undefined)	.	5	.	-7	.	15*	0.0097	0.037*	0.028	0.016*	0.03*	?
C/C(=N\NC(=S)NCCc1ccccc1)c1ccc(Cl)cc1	0.31	-9	0	-2	-5	6.2*	0.0061	0.014*	0.03	0.014*	0.023	?
C/C(=N/NC(=O)COc1cc(C)ccc1C(C)C)C(=O)O	1.1	0	0	-13	-6	0.1	.	.	.	.	.	.
S=c1[nH]nc(-c2ccn[nH]2)n1-c1ccccc1Cl	.	-2	.	-8	.	-0.79	.	.	.	.	.	.
COc1ccc(NC(=S)/N=C(\N)Nc2nc(C)c3ccccc3n2)cc1	-0.1	4	.	-15	.	-3.6*	0.007	0.0049	0.026*	0.0071	0.017*	0.0098
